Results: article PMC4344132 (Cell, 2014)
No end group written: not given here.

Legend:
[1] = biological target: human AF9 YEATS (1–138) (human) (UniProt P42568); assay: ITC
[2] = test system: histone H3 acetylation in HeLa cells; assay: Histone H3 acetylation level in HeLa cells treated with GCN5/PCAF inhibitor; format: cell-based; settings: Figure S5C
[3] = test system: AF9 occupancy on MYC in HeLa cells; assay: AF9 occupancy on MYC in HeLa cells treated with GCN5/PCAF inhibitor; format: cell-based; settings: Figure S5C
In short: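 HeLa cells (endogenous AF9 has no ChIP-grade antibody, so a line stably expressing Flag-AF9 was used) were treated with the GCN5/PCAF inhibitor. Cells were crosslinked with 1% formaldehyde for 10 min, then quenched with 125 mM glycine. Nuclei were sonicated and immunoprecipitated with 2–4 µg antibody overnight at 4°C, collected with Staph A cells, washed and reverse-crosslinked. MYC DNA was quantified by SYBR Green qPCR. Differences were tested by two-way unpaired Student's t-test.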

AF9 YEATS domain = biological target: T1, AF9 YEATS domain (Homo sapiens, UniProt P42568); assay: Isothermal titration calorimetry; format: binding; settings: ITC; different frames of the H3K9ac peptides; Figure 4A
T1 sequence (P42568 1-138 limits assumed): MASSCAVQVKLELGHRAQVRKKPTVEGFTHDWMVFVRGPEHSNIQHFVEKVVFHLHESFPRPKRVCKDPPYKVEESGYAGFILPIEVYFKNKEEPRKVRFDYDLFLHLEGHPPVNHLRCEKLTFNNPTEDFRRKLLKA

H3K18ac peptide (ITC) gave a Kd [1] of 11 µM.

For `Clc1ccc(-c2csc(NN=C3CCCC3)n2)cc1` [CPTH2], the “histone H3 acetylation levels” value [2] was “reduced” and the “AF9 occupancy on MYC” value [3] was “reduced”.

For “H3K9ac peptide with H3R8 substituted with alanine”, the fold binding reduction against the H3K9ac peptide [1] was 200 fold.

H3K27ac peptide (ITC) was tested, and the Kd [1] was 7 µM.

In the case of “H3_7–11K9ac: H3K9ac peptide frame 7–11 (ARK(Ac)ST)”, the “binding (in words)” value (AF9 YEATS domain) is reported as “no binding”.
